Measured values collected from several papers.
Protocols differ between the studies behind these lines.
Target: Serine/threonine-protein kinase haspin (HASPIN, Homo sapiens, UniProt Q8TF76)
One construct used (Q8TF76 1-798): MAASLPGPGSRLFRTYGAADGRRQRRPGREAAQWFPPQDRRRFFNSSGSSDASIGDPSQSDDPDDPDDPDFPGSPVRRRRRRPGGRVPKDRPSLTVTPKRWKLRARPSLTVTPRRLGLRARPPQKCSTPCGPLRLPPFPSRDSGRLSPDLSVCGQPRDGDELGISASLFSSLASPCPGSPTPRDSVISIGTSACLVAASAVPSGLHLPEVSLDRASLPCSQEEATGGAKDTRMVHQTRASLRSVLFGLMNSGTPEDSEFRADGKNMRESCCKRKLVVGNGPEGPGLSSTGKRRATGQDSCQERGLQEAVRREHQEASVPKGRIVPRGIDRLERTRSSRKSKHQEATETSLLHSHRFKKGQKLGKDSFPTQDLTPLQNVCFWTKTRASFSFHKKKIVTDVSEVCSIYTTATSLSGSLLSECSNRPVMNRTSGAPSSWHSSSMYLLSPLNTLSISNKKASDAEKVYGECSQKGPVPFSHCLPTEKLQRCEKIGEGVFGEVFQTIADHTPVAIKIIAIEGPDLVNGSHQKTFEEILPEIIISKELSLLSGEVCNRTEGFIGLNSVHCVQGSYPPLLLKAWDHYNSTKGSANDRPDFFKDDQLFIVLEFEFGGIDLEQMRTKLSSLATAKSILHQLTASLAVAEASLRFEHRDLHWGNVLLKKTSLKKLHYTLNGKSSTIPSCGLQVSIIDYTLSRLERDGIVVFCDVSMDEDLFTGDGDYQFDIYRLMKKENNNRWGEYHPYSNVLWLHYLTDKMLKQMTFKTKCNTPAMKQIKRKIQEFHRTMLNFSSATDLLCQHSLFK

Cn1cncc1C1=CN(c2ncnc3[nH]cnc23)CCS1
inhibition (enzyme activity; inhibitor; radiometric; 2 µM): 88.4%

Cc1c(NC(=O)c2cc(C(N)=O)nc3cc(F)ccc23)c(C(F)(F)F)nn1Cc1ccc(C(C)(C)C)cc1
remaining binding (cell-free assay; competition with immobilised ligand; 1 µM): 100%

CC/C(=N\NC(=O)NCc1cccc(O)c1)c1ccc(O)c(C)c1O
inhibition (enzyme activity; inhibitor; 0.1 µM): -0.2%

Cc1sc(C(=O)NC2COC2)cc1-n1cc(NC(=O)Nc2c(F)cccc2Cl)cn1
remaining activity (enzyme activity; inhibitor; 10 µM): 92.4%

O=C1Nc2ccc(Cl)cc2C1=Cc1cc(Cl)c(O)c(Cl)c1
remaining signal (cell-free assay; 0.5 µM): 8.65%

Cc1nc(Cc2cccc(C(F)(F)F)c2)sc1-c1ccc(C(N)=O)nc1
remaining binding (cell-free assay; competition with immobilised ligand; 1 µM): 100%

CC(C)(C)c1nc(-c2cccc(NS(=O)(=O)c3c(F)cccc3F)c2F)c(-c2ccnc(N)n2)s1
remaining activity (enzyme activity; inhibitor; radiometric; 1 µM): 147%

CC(C)(O)[C@H]1CC[C@H](Nc2ccc3ncc(-c4cccc(C(F)(F)F)c4)n3n2)CC1
remaining activity (enzyme activity; inhibitor; 1 µM): 15.4%

COc1cc(-c2cc(-c3ccc(N4CCNCC4)cc3)cnc2C)cc(OC)c1OC
inhibition (enzyme activity; inhibitor; 0.1 µM): 3%

N#CCCc1ccc2c(c1)-c1[nH]c3ccc([N+](=O)[O-])cc3c1CC(=O)N2
remaining signal (cell-free assay; 0.5 µM): 110%

Cn1cnc(Br)c1C1=CN(c2ncnc3[nH]cnc23)CCS1
inhibition (enzyme activity; inhibitor; radiometric; 2 µM): 88.8%

C[C@@H]1CN(c2cc(-c3nn(C)c4ccc(OC5(C)CC5)cc34)ncn2)C[C@H](C)O1
remaining binding (cell-free assay; competition with immobilised ligand; 1 µM): 99%

Cc1ccc(C(=O)Nc2ccc(CN3CCN(C)CC3)c(C(F)(F)F)c2)cc1C#Cc1cnc2cccnn12
remaining activity (enzyme activity; 23.5 nM): 86%

CN(C)C(=O)Cn1cc(-c2nc([C@@](C)(c3ccc(-c4cnc(N)nc4)cc3)C3CC3)no2)cn1
remaining binding (cell-free assay; competition with immobilised ligand; 1 µM): 100%

O=C(Nc1cnn(-c2csc(C(=O)NC3COC3)c2)c1)Nc1c(F)cccc1Cl
remaining activity (enzyme activity; inhibitor; 5 µM): 111%

COCCOc1nc(-c2ccc(Cl)nc2)nc2c1CN(C(=O)c1ncn3ccccc13)CC2
remaining binding (cell-free assay; competition with immobilised ligand; 0.1 µM): 100%

O=C(O)c1ccc2c3c1cccc3c(=O)n1c3ccccc3nc21
remaining activity (enzyme activity; inhibitor; 0.5 µM): 90.9%

Cc1c(C(=O)O)cc(-c2ccc(C3CCNCC3)cc2)c2ccc(-c3ccc(C(F)(F)F)cc3)cc12
remaining binding (cell-free assay; competition with immobilised ligand; 1 µM): 100%

CCN(CC)CCNC(=O)c1c(C)[nH]c(/C=C2\C(=O)Nc3ccc(F)cc32)c1C
inhibition (enzyme activity; inhibitor; 0.3 µM): 32%

Cc1cnc(NC2CCOCC2)nc1-n1cnc(C(=O)NC(CN)c2cc(F)cc(Cl)c2)c1 (stereo not shown)
remaining activity (enzyme activity; inhibitor; radiometric; 1 µM): 40%

Cc1ccc(Nc2nccc(N(C)c3ccc4c(C)n(C)nc4c3)n2)cc1S(N)(=O)=O
inhibition (enzyme activity; inhibitor; 0.3 µM): 0%

N#Cc1ccc(Nc2ccc3[nH]c(=O)[nH]c3c2)c(Cl)c1
remaining binding (cell-free assay; competition with immobilised ligand; 1 µM): 100%

CNC(=O)c1cc(Oc2ccc(NC(=O)Nc3ccc(Cl)c(C(F)(F)F)c3)cc2)ccn1
inhibition (enzyme activity; inhibitor; 10 µM): 10%

CCCCN(CCCC)C(=O)CN1C[C@@H](c2cc(OC)c3c(c2)OCO3)[C@H](C(=O)O)[C@H]1CC(C)(C)CCC
remaining binding (cell-free assay; competition with immobilised ligand; 1 µM): 100%

O=c1c2ccccc2[nH]c(=S)n1CCN1CCC(=C(c2ccc(F)cc2)c2ccc(F)cc2)CC1
remaining activity (enzyme activity; inhibitor; 0.5 µM): 95.4%
